The text below walks through data of ChEMBL document CHEMBL2429835.

By MIC90 is commonly meant the lowest concentration that inhibits either 90% of growth or 90% of the strains tested, depending on the study. Low readings indicate greater potency, high ones weaker potency.

In brackets after ≈: the same amount, converted by molar mass. Activity calls are given as the source filed them. No cut-off for these calls is given here.

For experiment [1], the system named is Mycobacterium tuberculosis. The experiment is described as follows: Antimycobacterial activity against rifampin-resistant Mycobacterium tuberculosis ATCC 35838. The class given is functional. Summed up:
(§1)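 Strain (H37Rv or ATCC single-drug-resistant isolates) grown to late log phase in 7H9 with 0.2% glycerol, 0.05% Tween80, 10% OADC. Cells washed into PBS, passed through 8 μm filter, frozen; CFU titred on 7H11 agar. MABA MIC is the lowest concentration giving ≥90% growth inhibition versus untreated controls.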

For experiment [2], the system named is Mycobacterium tuberculosis. The experiment is described as follows: Antimycobacterial activity against isoniazid-resistant Mycobacterium tuberculosis ATCC 35822. The class given is functional. In short, it runs like this: as §1
Experiment [3] relates to Mycobacterium tuberculosis. The experiment is described as follows: Antimycobacterial activity against cycloserine-resistant Mycobacterium tuberculosis ATCC 35826. Type of experiment: functional. In short, it runs like this:
as §1

Experiment [4] deals with Mycobacterium tuberculosis. The experiment is described as follows: Antimycobacterial activity against streptomycin-resistant Mycobacterium tuberculosis ATCC 35820. The class given is functional. Summed up:
as §1

The subject of experiment [5] is Mycobacterium tuberculosis. The experiment is described as follows: Antimycobacterial activity against kanamycin-resistant Mycobacterium tuberculosis ATCC 35827. Type of experiment: functional. Summed up: as §1
The subject of experiment [6] is Mycobacterium tuberculosis variant bovis BCG. The experiment is described as follows: Antimycobacterial activity against Mycobacterium bovis BCG ATCC 35734 at 100 ug/ml after 8 days by microplate Alamar blue assay. The class given is functional, organism-based. In short, it runs like this:
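MABA in 7H12 (M. abscessus, M. bovis BCG) or 7H9 (others). Pre-dye incubation: M. abscessus 37 °C 3 days; BCG 37 °C 7 days; M. chelonae 30 °C 3 days; M. marinum 30 °C 5 days; M. avium and M. kansasii 37 °C 6 days. Then 20% Tween80 plus Alamar blue added: 4 h (abscessus), 6 days (chelonae), 1 day (others). Tested at 100 μg/mL.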
(Alamar Blue is a resazurin reagent that responds to reducing activity.)

In the case of `CCOC(=O)c1c(-c2ccccc2)c2cc(Cl)ccc2oc1=O`, the MIC90 is 46.6 µg/mL (≈ 142 µM) in experiment [1]; 44.7 µg/mL (≈ 136 µM) in experiment [2]; above 100 µg/mL in experiment [3]; 49.5 µg/mL (≈ 151 µM) in experiment [4]; above 100 µg/mL in experiment [5]. In experiment [6], the result was inactive.

Turning to `O=c1cc(-c2ccccc2)c2ccc(Cl)cc2o1`, the MIC90 in experiment [1] was 45.4 µg/mL (≈ 177 µM); in experiment [2], 76.5 µg/mL (≈ 298 µM); in experiment [3] it was 47.3 µg/mL (≈ 184 µM); in experiment [4], 46.9 µg/mL (≈ 183 µM); in experiment [5], 47.4 µg/mL (≈ 185 µM). Further, the outcome in experiment [6] was inactive.

Turning to `O=[N+]([O-])c1cn2c(n1)OC[C@@H](OCc1ccc(OC(F)(F)F)cc1)C2` [PRETOMANID], the MIC90 amounted to 0.07 µg/mL (≈ 0.195 µM) in experiment [1]; 0.05 µg/mL (≈ 0.139 µM) in experiment [2]; 0.18 µg/mL (≈ 0.501 µM) in experiment [3]; 0.17 µg/mL (≈ 0.473 µM) in experiment [4]; 0.34 µg/mL (≈ 0.946 µM) in experiment [5].

For `CO[C@H]1/C=C/O[C@@]2(C)Oc3c(C)c(O)c4c(O)c(c(/C=N/N5CCN(C)CC5)c(O)c4c3C2=O)NC(=O)/C(C)=C\C=C\[C@H](C)[C@H](O)[C@@H](C)[C@@H](O)[C@@H](C)[C@H](OC(C)=O)[C@@H]1C` [RIFAMPIN], the MIC90 in experiment [1] is above 3.29 µg/mL; in experiment [2], 0.04 µg/mL (≈ 0.0486 µM); in experiment [3] it was 0.02 µg/mL (≈ 0.0243 µM); in experiment [4], 0.09 µg/mL (≈ 0.109 µM); in experiment [5], 0.02 µg/mL (≈ 0.0243 µM).

As for `NC[C@H]1O[C@H](O[C@H]2[C@H](O)[C@@H](O[C@H]3O[C@H](CO)[C@@H](O)[C@H](N)[C@H]3O)[C@H](N)C[C@@H]2N)[C@H](O)[C@@H](O)[C@@H]1O` [KANAMYCIN], the MIC90 was 0.73 µg/mL (≈ 1.51 µM) in experiment [1]; 0.72 µg/mL (≈ 1.49 µM) in experiment [2]; 1.12 µg/mL (≈ 2.31 µM) in experiment [3]; 0.76 µg/mL (≈ 1.57 µM) in experiment [4]; above 25 µg/mL in experiment [5].

On to `CN[C@@H]1[C@H](O[C@H]2[C@H](O[C@H]3[C@H](O)[C@@H](O)[C@H](N=C(N)N)[C@@H](O)[C@@H]3N=C(N)N)O[C@@H](C)[C@]2(O)C=O)O[C@@H](CO)[C@H](O)[C@H]1O` [STREPTOMYCIN], for which the MIC90 was 0.47 µg/mL (≈ 0.808 µM) in experiment [1]; 0.56 µg/mL (≈ 0.963 µM) in experiment [2]; 0.53 µg/mL (≈ 0.911 µM) in experiment [3]; above 9.31 µg/mL in experiment [4]; 1.48 µg/mL (≈ 2.54 µM) in experiment [5].

With `NNC(=O)c1ccncc1` [ISONIAZID], the MIC90 in experiment [1] was 0.03 µg/mL (≈ 0.219 µM); in experiment [2], above 2.19 µg/mL; in experiment [3], 0.04 µg/mL (≈ 0.292 µM); in experiment [4], 0.03 µg/mL (≈ 0.219 µM); in experiment [5] it was 0.07 µg/mL (≈ 0.51 µM).

Regarding `O=c1cc(-c2ccccc2)c2cc(Cl)ccc2o1`, the result in experiment [6] was inactive.

On to `CCOC(=O)c1c(-c2ccccc2)c2ccc(Cl)cc2oc1=O`, for which the MIC90 in experiment [1] was found to be 44.7 µg/mL (≈ 136 µM); in experiment [2], 31.7 µg/mL (≈ 96.4 µM); in experiment [3], 47.3 µg/mL (≈ 144 µM); in experiment [4] it was 46.9 µg/mL (≈ 143 µM); in experiment [5], 43.9 µg/mL (≈ 134 µM). The outcome in experiment [6] was inactive.

For `N[C@@H]1CONC1=O` [CYCLOSERINE], the MIC90 was 4.8 µg/mL (≈ 47 µM) in experiment [1]; 5 µg/mL (≈ 49 µM) in experiment [2]; above 10.2 µg/mL in experiment [3]; 4.9 µg/mL (≈ 48 µM) in experiment [4]; 4.9 µg/mL (≈ 48 µM) in experiment [5].
